Assay: Toxicity liver stage against HepG2, at 10uM
Assay type: cell-based
Set-up: test concentration 10 uM, cell line HepG2-A16-CD81EGFP
Details: human, HepG2-A16-CD81EGFP cells; read-out: INHIBITION
Summary of the method: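 Uninfected HepG2-A16-CD81EGFP cells, 3 × 10^3 per well, 1536-well, plated on prespotted compound at 10 μM final, parasite-free screening media added to match infected plates; puromycin 10 μM positive, DMSO 0.5% negative; run in parallel with 48 h PbLuc assay at 37 °C, 5% CO2; viability by CellTiter-Glo luminescence, normalized to controls.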

Structure (SMILES) | cytotoxicity at 10 µM [%]
COC1CCCN(Cc2nc(Cc3ccccc3F)no2)C1 (stereo unspecified) | -4.23
CCn1cnnc1CN(C)C(=O)C1CCC(=O)N(CC2CCCCC2)C1 (stereo unspecified) | -1.33
c1cncc(-c2c[nH]c([C@@H]3COCCN3Cc3ccncc3)n2)c1 | 3.25
CC1=C[C@@H](CN2CCN(C)CC2)[C@H](C(C)C)C[C@H]1Cc1nnc(C)o1 | -0.39
Cn1cncc1-c1nnc([C@H]2CCN(Cc3ccc(F)c(F)c3)C2)o1 | 3.04
O=S(=O)(NC[C@H]1C[C@@H]2CCN1C[C@@H]2CN1CCOCC1)c1ccccc1 | 1.82
CCS(=O)(=O)N1CCC(c2nnc(C3CC3)o2)CC1 | -10.7
Cc1cnc(N2C[C@@H]3[C@@H](C2)OCC(=O)N3C)nc1 | -3.4
O=c1ccc2c([nH]1)CCC(NCc1ccncc1)C2 (stereo unspecified) | -6.22
CC(C)COCC1CN(Cc2ccco2)Cc2ncn(C)c21 (stereo unspecified) | 4.24
O=C(c1cnccn1)N1CCN(Cc2cccnc2)c2ncccc2C1 | -1.52
CCOc1cccc(CNc2ccccc2C(=O)OC)c1O | 6.69
CC(C)c1nnc2ccc(N3CCC(C(N)=O)CC3)nn12 | 8.63
CNC(=O)C1(C)CN(S(=O)(=O)c2cccc(OC)c2)CCO1 (stereo unspecified) | -1.43
CCCC1c2cccn2CCN1C(=O)Cn1cnc2sc(C)cc2c1=O (stereo unspecified) | -0.35
Nc1nccnc1C1CN(C(=O)c2ccc3c(c2)OCO3)CCO1 (stereo unspecified) | -23.7
NC(=O)CN1CCOCC(Cc2ccccc2Cl)C1 (stereo unspecified) | 3.18
CCc1nnc(Nc2cccc(C3CCN(C(=O)CO)CC3)n2)s1 | -3.86
O=c1[nH]c(-c2ccccn2)nc2c1CCN(Cc1cccc(O)c1)C2 | -17.6
Cc1ncc(CNC(=O)Cc2cccs2)c(C2CCCN2C)n1 (stereo unspecified) | -0.279
CC(=O)N1CCCN(C(=O)NC(C)c2ccc(C)o2)CC1 (stereo unspecified) | 2.72
COC(=O)C(C)CN(C)S(=O)(=O)c1c(Br)cc2[nH]c(=O)oc2c1Cl (stereo unspecified) | 8.73
C[S+]([O-])c1cccc(NC(=O)N[C@H](CCO)c2ccccc2)c1 (stereo partly specified) | -3.13

Structure (SMILES) | cytotoxicity at 10 µM [%]
CC1c2cc(F)ccc2CCN1CCS(=O)(=O)C(C)C (stereo unspecified) | 2.72
Cc1cc(C)c(C(=O)N(C)CCN(C)C(=O)OC(C)(C)C)[nH]1 | 3.87
CC(CNC(=O)N(C)Cc1ccco1)N1CCc2sccc2C1 (stereo unspecified) | -13.7
Cc1csc(C(C)(C)NCC(=O)N(C)Cc2ccc(C)o2)n1 | -1.12
CCc1nnc(C(C)N2CCC(NC(=O)C3CCCCC3)CC2)o1 (stereo unspecified) | -8.35
Cc1nc(CN(C)S(=O)(=O)c2ccccc2C(F)(F)F)no1 | -3.03
CCc1nnsc1C(=O)NCC1CN(CC(C)C)CCO1 (stereo unspecified) | 0.537
CCCS(=O)(=O)N1CCN(CCCO)CC1 | 5.96
Cc1cn2nc(N(C)C3CCCN(c4cccnn4)C3)sc2n1 (stereo unspecified) | 4.29
COc1cc(C)c(S(=O)(=O)CC(=O)N(C)C(C)C)cc1OC | 4.02
COc1ccc(OCCN(C)S(=O)(=O)c2cnn(C)c2)cc1 | -2.82
Cn1cccc1C(=O)NC(C)(C(N)=O)c1cccc(Cl)c1 (stereo unspecified) | 4.07
CCC(=O)NCC(=O)Nc1ncc(I)cc1C | 5.4
O=C(NCc1ccccc1CN1CCCC1=O)Nc1nccs1 | 9.66
CCN1CCCC(CNC(=O)CCc2ccc(OC)c(F)c2)C1 (stereo unspecified) | -3.42
c1csc(-c2nc(CN3CCCCC3Cn3cccn3)co2)c1 (stereo unspecified) | 3.22
COCCn1cc(NC(=O)NCC(C)N2CCOCC2)cn1 (stereo unspecified) | 1.18
Cc1noc(C)c1CN(C)C(=O)c1ccc2c(c1O)OC(C)(C)C2 | -2.92
CCOCCCC(=O)NS(=O)(=O)c1ccc(C)s1 | 10
O=C1C(Sc2nnnn2C2CC2)CCN1c1ccccc1Cl (stereo unspecified) | 2.4
CNC(=O)NC(=O)CCSCc1cc(F)cc2cccnc12 | -5.31
CCc1nc(C2CCCN2Cc2ncc(C)c(OC)c2C)no1 (stereo unspecified) | 3.3
Cc1cc(CN2CCN(Cc3cnc4c(c3)c(C)nn4C)CC2)on1 | -12.6

Structure (SMILES) | cytotoxicity at 10 µM [%]
COc1ccc(NC(=O)N2CCCCC2c2ncc[nH]2)cc1 (stereo unspecified) | 10.4
c1csc(-c2nnc(CSCCN3CCOCC3)o2)c1 | -5.77
Cc1ccc(OCCNC(=O)C2CCOCC2)c(C)c1 | 16.4
COCc1cnc2n1CCN(C(=O)c1cnc3ccccc3c1)C2C (stereo unspecified) | -110
CN1CCC2(CC1)OC(C(=O)NCc1cccnc1)Cn1ccnc12 (stereo unspecified) | -87.3
CC[C@@H](CO)Nc1nccc(-c2cnc3sc(C)cn3c2=O)n1 | -14
Cn1ccnc1CN1CCc2ncnc(N3CCCC(C#N)C3)c2CC1 (stereo unspecified) | -5.1
Cc1cc2nc(C(C)C)cc(N3CCC(O)CC3)n2n1 | -8.63
O=C(CCN1CCCCO1)NC1CCCN(CC2CCCCC2)C1 (stereo unspecified) | 4.21
OCC1(Cc2cccc(Cl)c2)CCCN(c2ncccn2)C1 (stereo unspecified) | 0.668
CC(C)n1ccnc1C1CCN(c2nccc(C(F)(F)F)n2)CC1 | 2.52
CC1(c2ccccc2)CCC(=O)N(CCN2CCOC2=O)C1 (stereo unspecified) | 3.37
CCc1nc(C)c(C(=O)N2CCNCC2C(=O)Nc2ccc(C)nc2)o1 (stereo unspecified) | -4
Cc1cccnc1CCNC(=O)[C@@]12CNC[C@@H]1CN(S(C)(=O)=O)C2 | -0.973
COc1ccc(CN2CCC3(CCCNC3)C2)cc1Cn1cccn1 (stereo unspecified) | -10.1
CC(=O)Nc1ccc2nc(CN(C)Cc3snnc3C)ccc2c1 | -12.8
CCC(CO)N(Cc1ccccn1)C(=O)c1ncccc1C (stereo unspecified) | 3.42
COc1ccc(OC2CCN(C(=O)C(C)Cn3cccn3)CC2)cc1 (stereo unspecified) | 5.43
Cc1ccccc1C(=O)N1CC[C@@H](N2CCC(O)CC2)[C@H](O)C1 | 2.94
CCC(C(=O)NCc1ccncc1)N(c1ccc(F)cc1)S(C)(=O)=O (stereo unspecified) | -5.48
CSc1nccc(N2CCN(C)C3(CCC(=O)N(CC4CC4)CC3)C2)n1 (stereo unspecified) | 5.6
Cc1nccn1Cc1nnc(C2CCCN(c3cnccn3)C2)n1C (stereo unspecified) | 2.73
CCn1nc(C)c(CCNC(=O)C2CCCN(C(=O)N(C)C)C2)c1C (stereo unspecified) | 0.874

Structure (SMILES) | cytotoxicity at 10 µM [%]
Cc1nccn1-c1cccc(C2CCCN(C3CCCCC3)C2)n1 (stereo unspecified) | -2.65
c1cnn(CC2CCCN2Cc2nc(C3CC3)no2)c1 (stereo unspecified) | 1.61
Cc1csc(CNC(=O)N2CCN(Cc3cc(C)on3)CC2)n1 | -5.49
O=C(NCCn1cccn1)c1ccn(-c2cccc(F)c2)n1 | -4.58
Cc1nc(CNC(=O)NCC(O)c2ccccc2)cs1 (stereo unspecified) | 0.682
Cc1cc(C)c(CNC(=O)CCC2CCCO2)c(=O)[nH]1 (stereo unspecified) | 5.1
N#CC1(C(=O)N2CCCN(c3nccs3)CC2)CCCCC1 | -5.83
Cc1nc(CN2CCCC(NCc3ccc(C(N)=O)cc3)C2)no1 (stereo unspecified) | -9.47
CN(C)c1ncccc1CNS(=O)(=O)c1ccc(F)c(F)c1 | -7.18
Cc1nc(CN2CCC(N3CCN(C)C3=O)CC2)no1 | -22
Cc1ccc(S(=O)(=O)NC(=O)COc2cccc(C(N)=O)c2)s1 | -12.7
N#Cc1ccc(OCCN2CCn3c(nnc3C3CC3)C2)cc1 | -3.75
OC(CNCCn1cccn1)c1cccc(Br)c1 (stereo unspecified) | -5.98
Cc1cnn(CC2CN(CC(=O)Nc3ccncc3)CCO2)c1 (stereo unspecified) | -3.75
COc1c(C2CCCN2Cc2nc(C)c(C)o2)c(C)nn1C (stereo unspecified) | -2
CC(C)(C)c1nc(CN(Cc2cccs2)CC2CCCO2)no1 (stereo unspecified) | -10
CC(C)N1CCN(C(=O)Cc2csc(-c3ccco3)n2)CC1 | -2.93
CN(C)CC(=O)N1CCN(C(=O)c2cccc3[nH]ncc23)CC1 | -11.6
CCN(Cc1cccc(F)c1)Cn1nc(C)c2c(C)onc2c1=O | -3.54
CSCc1ccc(C(=O)N2CCN(CC(C)O)CC2)cc1 (stereo unspecified) | -6.23
CCN(Cc1ccc2c(c1)OCCO2)C(=O)NCc1nncn1CC | -4.35
Cn1cc(NC(=O)N2CCC(c3ccccc3)CC2)ccc1=O | -9.42
Cc1ccc(NC2CCN(C(=O)c3cc[nH]n3)CC2)nn1 | -15.2

Structure (SMILES) | cytotoxicity at 10 µM [%]
CS(=O)(=O)NCCCN1CCCC1Cc1ccccc1 (stereo unspecified) | -11.7
CN(Cc1ccc(F)cc1)C(=O)CN1CCCC(Cn2cncn2)C1 (stereo unspecified) | -14.8
CC(CNCc1ccc(Cl)cc1)Oc1ccccn1 (stereo unspecified) | 5.01
CNc1nc(C2CCCN2C(C)=O)nc2c1CN(CCO)CC2 (stereo unspecified) | 2.69
O=C(NCc1ccco1)[C@@H]1CCO[C@@H]2CCN(C3CCOCC3)C[C@H]21 | -74.9
CCCS(=O)(=O)N1CCOC2(CCCN(c3ccccn3)C2)C1 (stereo unspecified) | 4.23
COCC1CN(C(=O)COc2ccccc2)Cc2cn(C)nc21 (stereo unspecified) | 0.55
Cc1nc(CO[C@@H]2CN(Cc3cccnc3)[C@@H]3COC[C@@H]32)cs1 | 5.05
CCN1CCC(CNCc2c[nH]nc2C(C)(C)C)C1 (stereo unspecified) | -7.77
Fc1ccc(CN2C[C@@H]3OCCN(CCN4CCCC4)[C@@H]3C2)cc1 | -3.58
CN(C)S(=O)(=O)N1C[C@@H]2COC[C@]2(COc2ccccn2)C1 | 0.705
Cc1ccc(CN2CCOC3(COCCN(S(C)(=O)=O)C3)C2)s1 (stereo unspecified) | 10.8
Cc1ncsc1CN1CC[C@H]2OCC[C@@]2(C(=O)NC(C)C)C1 | 9.38
Cc1nc(CN2C[C@@H]3CN(C(=O)NC(C)C)C[C@@H]3C2=O)cs1 | -76.2
Cc1ccsc1C(=O)N1Cc2ncn(C)c2C(COCC2CC2)C1 (stereo unspecified) | 6.76
O=C(C1CCOC1)N1CCN(CCn2cccn2)c2ncccc2C1 (stereo unspecified) | -104
CN(C)CCOCC1CN(Cc2ccsc2)Cc2ccnn2C1 (stereo unspecified) | 3.01
CC(C)(C)c1cc(CN2C[C@@H]3CC[C@H]2CN(Cc2cscn2)C3)n[nH]1 | 5.13
CC1=C(C#N)C(=O)NC(=O)/C1=C\c1c(C)[nH]n(-c2ccc(Cl)cc2)c1=O | -8.94

From ChEMBL document CHEMBL4513216, “Probing the Open Global Health Chemical Diversity Library for Multistage-Active Starting Points for Next-Generation Antimalarials” (ACS Infect Dis, 2020)
